Legend:
Assay type in all cases: functional
LOX IMVI = experiment: Cytotoxicity against human LOXIMVI cells at 10^-8 M after 48 hrs by SRB assay; settings: read-out: GI
SNB-19 = experiment: Cytotoxicity against human SNB19 cells at 10^-7 M after 48 hrs by SRB assay; settings: SNB-19, 48 h, read-out: GI
NCI-H322M = experiment: Cytotoxicity against human NCI-H322M cells at 10^-6 M after 48 hrs by SRB assay; settings: read-out: GI
Method in brief: (§1)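 Run in the NCI 60-cell-line screen after a three-line prescreen. Cells got a 48 h drug exposure; viability/growth was estimated with the sulforhodamine B protein assay. Growth inhibition (I%) was recorded at 100, 10, 1, 0.1 and 0.01 micromolar. Percent growth is relative to untreated control cells, and negative values indicate cell kill.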

A498 = experiment: Cytotoxicity against human A498 cells at 10^-5 M after 48 hrs by SRB assay; settings: A498, 48 h, read-out: GI
Method in brief: (§2)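 Run by NCI on its 60-line human tumor cell panel, after a three-cell-line prescreen. Cells were exposed to drug for 48 h over a 5-log range: 100, 10, 1, 0.1 and 0.01 micromolar. Growth was estimated by sulforhodamine B (SRB) protein staining. Percent growth inhibition (I%) was recorded at each concentration relative to untreated control cells.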

SN12C = experiment: Cytotoxicity against human SN12C cells at 10^-5 M after 48 hrs by SRB assay; settings: read-out: GI
DU-145 [1] = experiment: Cytotoxicity against human DU145 cells at 10^-6 M after 48 hrs by SRB assay; settings: DU-145, 48 h, read-out: GI; method in brief: as §2
HOP-62 [2] = experiment: Cytotoxicity against human HOP62 cells at 10^-8 M after 48 hrs by SRB assay; settings: HOP-62, 48 h, read-out: GI
U-251 = experiment: Cytotoxicity against human U251 cells at 10^-6 M after 48 hrs by SRB assay; settings: U-251, 48 h, read-out: GI
SNB-75 [3] = experiment: Cytotoxicity against human SNB75 cells at 10^-5 M after 48 hrs by SRB assay; settings: SNB-75, 48 h, read-out: GI
[4] = Cytotoxicity against human Hs578T cells at 10^-5 M after 48 hrs by SRB assay; settings: Hs-578T, read-out: GI; method in brief: as §2
SNB-75 [5] = experiment: Cytotoxicity against human SNB75 cells at 10^-6 M after 48 hrs by SRB assay; settings: SNB-75, 48 h, read-out: GI
CAKI-1 [6] = experiment: Cytotoxicity against human Caki1 cells at 10^-8 M after 48 hrs by SRB assay; settings: CAKI-1, 48 h, read-out: GI
MDA-MB-231 = experiment: Cytotoxicity against human MDA-MB-231 cells at 10^-5 M after 48 hrs by SRB assay; settings: MDA-MB-231, 48 h, read-out: GI; method in brief: as §1
NCI-H23 [7] = experiment: Cytotoxicity against human NCI-H23 cells at 10^-5 M after 48 hrs by SRB assay; settings: NCI-H23, 48 h, read-out: GI; method in brief: as §1
CAKI-1 [8] = experiment: Cytotoxicity against human Caki1 cells at 10^-6 M after 48 hrs by SRB assay; settings: CAKI-1, 48 h, read-out: GI; method in brief: as §2
[9] = Cytotoxicity against human OVCAR5 cells at 10^-6 M after 48 hrs by SRB assay; settings: OVCAR-5, 48 h, read-out: GI
Method in brief: (§3)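 Second-stage screen in the 60-cell-line human tumor panel at NCI, over a 5-log range (100, 10, 1, 0.1, 0.01 micromolar). Cells were exposed to drug for 48 h and growth was estimated with a sulforhodamine B protein stain. The value is percent growth inhibition at each concentration.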

CCRF-CEM = experiment: Cytotoxicity against human CCRF-CEM cells at 10^-6 M after 48 hrs by SRB assay; settings: read-out: GI; method in brief: as §2
A549 [10] = experiment: Cytotoxicity against human A549 cells at 10^-5 M after 48 hrs by SRB assay; settings: A549, 48 h, read-out: GI; method in brief: as §2
[11] = Cytotoxicity against human OVCAR4 cells at 10^-6 M after 48 hrs by SRB assay; settings: OVCAR-4, 48 h, read-out: GI; method in brief: as §3
NCI-H23 [12] = experiment: Cytotoxicity against human NCI-H23 cells at 10^-6 M after 48 hrs by SRB assay; settings: NCI-H23, 48 h, read-out: GI; method in brief: as §1
[13] = Cytotoxicity against human Hs578T cells at 10^-8 M after 48 hrs by SRB assay; settings: Hs-578T, read-out: GI
[14] = Cytotoxicity against human UACC257 cells after 48 hrs by SRB assay; settings: UACC-257, 48 h
NCI/ADR-RES = experiment: Cytotoxicity against human NCI/ADR-RES cells at 10^-8 M after 48 hrs by SRB assay; settings: read-out: GI
SF-295 = experiment: Cytotoxicity against human SF295 cells at 10^-6 M after 48 hrs by SRB assay; settings: SF-295, 48 h, read-out: GI; method in brief: as §3
A549 [15] = experiment: Cytotoxicity against human A549 cells at 10^-6 M after 48 hrs by SRB assay; settings: A549, 48 h, read-out: GI; method in brief: as §2
HOP-62 [16] = experiment: Cytotoxicity against human HOP62 cells at 10^-6 M after 48 hrs by SRB assay; settings: HOP-62, 48 h, read-out: GI; method in brief: as §2
SF-268 = experiment: Cytotoxicity against human SF268 cells at 10^-6 M after 48 hrs by SRB assay; settings: SF-268, 48 h, read-out: GI; method in brief: as §3
SK-MEL-28 = experiment: Cytotoxicity against human SK-MEL-28 cells at 10^-6 M after 48 hrs by SRB assay; settings: SK-MEL-28, 48 h, read-out: GI; method in brief: as §3
HCT-116 = experiment: Cytotoxicity against human HCT116 cells at 10^-5 M after 48 hrs by SRB assay; settings: HCT-116, 48 h, read-out: GI; method in brief: as §2
DU-145 [17] = experiment: Cytotoxicity against human DU145 cells at 10^-5 M after 48 hrs by SRB assay; settings: DU-145, 48 h, read-out: GI; method in brief: as §2
SF-539 [18] = experiment: Cytotoxicity against human SF539 cells at 10^-5 M after 48 hrs by SRB assay; settings: SF-539, 48 h, read-out: GI; method in brief: as §3
COLO 205 [19] = experiment: Cytotoxicity against human COLO205 cells at 10^-5 M after 48 hrs by SRB assay; settings: COLO 205, 48 h, read-out: GI; method in brief: as §2
SF-539 [20] = experiment: Cytotoxicity against human SF539 cells at 10^-6 M after 48 hrs by SRB assay; settings: SF-539, 48 h, read-out: GI; method in brief: as §3
COLO 205 [21] = experiment: Cytotoxicity against human COLO205 cells at 10^-6 M after 48 hrs by SRB assay; settings: COLO 205, 48 h, read-out: GI; method in brief: as §2
SK-MEL-2 = experiment: Cytotoxicity against human SK-MEL-2 cells at 10^-6 M after 48 hrs by SRB assay; settings: SK-MEL-2, 48 h, read-out: GI; method in brief: as §3
HOP-92 = experiment: Cytotoxicity against human HOP92 cells at 10^-5 M after 48 hrs by SRB assay; settings: HOP-92, 48 h, read-out: GI; method in brief: as §2
NCI-H460 = experiment: Cytotoxicity against human NCI-H460 cells at 10^-5 M after 48 hrs by SRB assay; settings: NCI-H460, 48 h, read-out: GI; method in brief: as §1
UACC-62 = experiment: Cytotoxicity against human UACC62 cells at 10^-7 M after 48 hrs by SRB assay; settings: UACC-62, 48 h, read-out: GI
CAKI-1 [22] = experiment: Cytotoxicity against human Caki1 cells at 10^-5 M after 48 hrs by SRB assay; settings: CAKI-1, 48 h, read-out: GI; method in brief: as §2

CCN(Cc1nc2cc(C(F)(F)F)ccc2nc1-c1ccccc1)c1ccc(OC)c(OC)c1
inhibition of growth at 0.01 µM (LOX IMVI): < 40%
inhibition of growth at 0.1 µM (SNB-19): < 40%
inhibition of growth at 1 µM (NCI-H322M): < 40%
inhibition of growth at 10 µM (A498): 63%
inhibition of growth at 10 µM (SN12C): 21%
inhibition of growth at 1 µM (DU-145 [1]): < 40%
inhibition of growth at 0.01 µM (HOP-62 [2]): < 40%
inhibition of growth at 1 µM (U-251): < 40%
inhibition of growth at 10 µM (SNB-75 [3]): < 40%
inhibition of growth at 10 µM [4]: 43%
inhibition of growth at 1 µM (SNB-75 [5]): < 40%
inhibition of growth at 0.01 µM (CAKI-1 [6]): < 40%
inhibition of growth at 10 µM (MDA-MB-231): 36%
inhibition of growth at 10 µM (NCI-H23 [7]): 34%
inhibition of growth at 1 µM (CAKI-1 [8]): 19%
inhibition of growth at 1 µM [9]: < 40%
inhibition of growth at 1 µM (CCRF-CEM): < 40%
inhibition of growth at 10 µM (A549 [10]): 79%
inhibition of growth at 1 µM [11]: < 40%
inhibition of growth at 1 µM (NCI-H23 [12]): 14%
inhibition of growth at 0.01 µM [13]: < 40%
GI50 [14]: 25.1 nM
inhibition of growth at 0.01 µM (NCI/ADR-RES): < 40%
inhibition of growth at 1 µM (SF-295): < 40%
inhibition of growth at 1 µM (A549 [15]): 56%
inhibition of growth at 1 µM (HOP-62 [16]): < 40%
inhibition of growth at 1 µM (SF-268): < 40%
inhibition of growth at 1 µM (SK-MEL-28): < 40%
inhibition of growth at 10 µM (HCT-116): 43%
inhibition of growth at 10 µM (DU-145 [17]): 26%
inhibition of growth at 10 µM (SF-539 [18]): 18%
inhibition of growth at 10 µM (COLO 205 [19]): < 40%
inhibition of growth at 1 µM (SF-539 [20]): < 40%
inhibition of growth at 1 µM (COLO 205 [21]): < 40%
inhibition of growth at 1 µM (SK-MEL-2): < 40%
inhibition of growth at 10 µM (HOP-92): 21%
inhibition of growth at 10 µM (NCI-H460): 25%
inhibition of growth at 0.1 µM (UACC-62): < 40%
inhibition of growth at 10 µM (CAKI-1 [22]): 29%

C#CCN(Cc1nc2cc(C(F)(F)F)ccc2nc1-c1ccccc1)c1ccc(C)cc1
inhibition of growth at 1 µM (NCI-H322M): < 40%
inhibition of growth at 10 µM (A498): 116%
inhibition of growth at 10 µM (SN12C): 80%
inhibition of growth at 1 µM (DU-145 [1]): < 40%
inhibition of growth at 1 µM (U-251): < 40%
inhibition of growth at 10 µM (SNB-75 [3]): 118%
inhibition of growth at 10 µM [4]: 88%
inhibition of growth at 1 µM (SNB-75 [5]): < 40%
inhibition of growth at 10 µM (MDA-MB-231): 64%
inhibition of growth at 10 µM (NCI-H23 [7]): 92%
inhibition of growth at 1 µM (CAKI-1 [8]): < 40%
inhibition of growth at 1 µM [9]: < 40%
inhibition of growth at 1 µM (CCRF-CEM): < 40%
inhibition of growth at 10 µM (A549 [10]): 55%
inhibition of growth at 1 µM [11]: < 40%
inhibition of growth at 1 µM (NCI-H23 [12]): < 40%
inhibition of growth at 1 µM (SF-295): 56%
inhibition of growth at 1 µM (A549 [15]): 45%
inhibition of growth at 1 µM (HOP-62 [16]): 56%
inhibition of growth at 1 µM (SF-268): < 40%
inhibition of growth at 1 µM (SK-MEL-28): < 40%
inhibition of growth at 10 µM (HCT-116): 79%
inhibition of growth at 10 µM (DU-145 [17]): < 40%
inhibition of growth at 10 µM (SF-539 [18]): 49%
inhibition of growth at 10 µM (COLO 205 [19]): 164%
inhibition of growth at 1 µM (SF-539 [20]): < 40%
inhibition of growth at 1 µM (COLO 205 [21]): 108%
inhibition of growth at 1 µM (SK-MEL-2): 41%
inhibition of growth at 10 µM (HOP-92): < 40%
inhibition of growth at 10 µM (NCI-H460): 75%
inhibition of growth at 10 µM (CAKI-1 [22]): 82%
